Only some compounds are listed: those with a hit (about 4.5% of all), similar ones and a draw of the others.
OX1R antag-1 – OX1R (human) antagonism | inhibition, % at 6.6 µM | O43613 | OX1R-expressing cells, FRET antagonist read-out | actives 1.8% (n = 330,000); in the data active = inhibition mostly above about 38%, no sharp cut-off; inactive = mostly below about 40%;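 also: 0% = agonist challenge alone and 100% = reference antagonist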
TAAR1 antag – human TAAR1 antagonism; inhibition, % at 3 µM; Q96RJ0; AID 624466; CHO RD-HGA16 TAAR1, Fluo-8 calcium fluorescence, antagonist; actives 1.5% (n = 360,000);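 active = inhibition above a per-plate cutoff, the mean inhibition of test compounds on that plate plus 3 SD, cut at about 49% in these data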;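 also: 0% = DMSO plus EC80 beta-PEA response and 100% = DMSO alone without agonist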
Target sequence (Q96RJ0 whole entry, looked up): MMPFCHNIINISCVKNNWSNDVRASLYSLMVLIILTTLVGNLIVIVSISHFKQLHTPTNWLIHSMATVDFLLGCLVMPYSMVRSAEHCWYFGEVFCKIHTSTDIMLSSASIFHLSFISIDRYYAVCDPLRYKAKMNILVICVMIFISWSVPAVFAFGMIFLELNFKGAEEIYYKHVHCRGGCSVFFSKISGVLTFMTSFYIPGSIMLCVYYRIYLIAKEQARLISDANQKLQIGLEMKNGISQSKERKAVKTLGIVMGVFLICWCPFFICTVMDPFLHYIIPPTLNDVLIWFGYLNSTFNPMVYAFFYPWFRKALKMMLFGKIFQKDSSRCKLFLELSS
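Test system – hTAAR1-expressing CHO RD-HGA16 cells, Gα16-coupled · Also added – β-PEA at EC80 concentration, post-compound challenge · Compound – 3 µM, single point · Incubation – dye loading 75 min at 37 °C, then 30 min room temperature · Measured by – Fluo-8 intracellular calcium dye fluorescence, real-time kinetic reads · Benchmarks – vehicle and agonist controls · Replicates – singlicate, one well per test compound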
OX1R antag-2 – human HCRTR1 antagonism | CHO/OX1R cells, Fluo-8 calcium fluorescence, orexin A | actives 0.43% (n = 330,000) | AID 434989 | inhibition, % at 5 µM | O43613;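 active = inhibition above its plate's threshold, mean inhibition of all tested compounds on the plate plus 3 SD, cut at about 37% in these data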;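 also: 0% = orexin A challenge wells and 100% = SB-334867-A antagonist wells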
CHO parental Ca – counter-screen: ATP calcium response change in parental CHO cells; AID 463079; actives 0.63% (n = 330,000); parental CHO-K1, ATP-induced calcium, Fluo-8 fluorescence; inhibition, % at 5.6 µM;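 active = inhibition above that plate's mean sample inhibition plus 3 SD, cut at about 26% in these data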;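 also: 0% = ATP-challenged DMSO wells and 100% = DMSO wells without ATP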
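Measured by: calcium-sensitive Fluo-8 fluorescence / Test system: CHO parental line / Controls: ATP-challenged DMSO wells low, unchallenged DMSO wells high / Measure: % inhibition / Compound: single nominal dose of 5.6 µM per compound / Replicates: single well per compound, no replicates / Reagent: ATP as calcium-mobilizing challenge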
TAAR1 agonist – agonists of human TAAR1; Q96RJ0; CHO RD-HGA16 TAAR1, Fluo-8 calcium fluorescence; vehicle wells 0%, saturating PEA agonist 100%; activation, % at 3 µM; actives 0.99% (n = 360,000); AID 624467;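 active = activation above the mean activation of all test compounds in the run plus 3 SD, cut at about 38% in these data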
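Test system: RD-HGA16 (CHO) cells co-expressing Gα16 and hTAAR1 | Doses: Single dose, 3 µM | Schedule: 17-24 h seeding, 75 min 37 °C dye, 30 min RT | Evaluation: % activation from peak over basal fluorescence ratio, DMSO-to-PEA scaled | Technique: Kinetic Fluo-8 calcium fluorescence | Benchmarks: Low control DMSO, high control PEA (EC100)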
GPR7 antagonist – blocks human GPR7 receptor signaling | GPR7-expressing cells, fluorescence antagonist assay | actives 1.1% (n = 290,000) | inhibition, % at 4.4 µM; in the data active = inhibition above about 16%, passing the limit was not always enough;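 also: cells stimulated with the agonist NPW; 0% = agonist with vehicle and 100% = vehicle without agonist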
TAAR1 ag conf – human TAAR1 agonism, confirmed | shares compounds with TAAR1 agonist | CHO RD-HGA16 TAAR1, Fluo-8 calcium fluorescence; scaled: DMSO 0%, maximal phenethylamine 100% | activation, % at 3 µM | actives 82% (n = 2,400) | AID 651783;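 active = activation above a cutoff set at the run's mean compound activation plus 3 SD, cut at about 39% in these data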
Ga16 ag counter – counter-screen for TAAR1 agonists: nonselective agonists in parental cells; activation, % at 3 µM; CHO-Ga16 parental, Fluo-8 calcium fluorescence; normalized to maximal ATP response, DMSO zero; actives 50% (n = 2,400); shares compounds with TAAR1 agonist;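 active = activation above the run cutoff, the mean activation over all tested wells plus 3 SD, cut at about 12% in these data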;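 also: 0% = DMSO wells and 100% = maximal ATP response on the peak over basal ratio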
TAAR1 desensitize – counter-screen for human TAAR1 agonists: agonists that desensitize TAAR1 | shares compounds with TAAR1 agonist | CHO RD-HGA16 hTAAR1, Fluo-8 calcium, beta-PEA response inhibition | inhibition, % at 3 µM | actives 46% (n = 2,400);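 active = inhibition above the run cutoff, the mean inhibition of all test compounds plus 3 SD, cut at about 49% in these data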;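 also: beta-PEA stimulus applied at its EC80; loss of beta-PEA calcium signal after compound pretreatment read as receptor desensitization; 0% = DMSO with beta-PEA at EC80 and 100% = DMSO alone without agonist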
Ga16 nonsel ant – nonselective Ga16 antagonist in TAAR1 agonist counter-screen; shares compounds with TAAR1 agonist; actives 39% (n = 2,400); inhibition, % at 3 µM; CHO-Ga16 ATP-induced calcium, Fluo-8 fluorescence;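 active = inhibition above the plate's mean compound inhibition plus 3 SD, computed per plate, cut at about 22% in these data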;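 also: 0% = EC80 ATP with DMSO and 100% = DMSO wells without ATP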
An asterisk follows results filed as active; . = no result shown; ! = not confirmed by another sample.

SMILES	OX1R antag-1	TAAR1 antag	OX1R antag-2	CHO parental Ca	TAAR1 agonist	GPR7 antagonist	TAAR1 ag conf	Ga16 ag counter	TAAR1 desensitize	Ga16 nonsel ant
O=C(NCC(c1ccco1)N1CCc2ccccc2C1)C(=O)Nc1ccccc1F (stereo not drawn)	43.0	16.0	-16.0	7.2	46.2*	.	48.5*	1.8	15.7	17.9
CCCC[C@@H]1CNCCN1CCc1cccc(F)c1	35.7	2.4	-30.5	-5.2	61.9*	.	75.1*	9.1	45.6	9.6
COC(=O)C1=C(C)NC(=O)NC1c1cc(Cl)ccc1OC (stereo not drawn)	7.5	6.0	-33.0	5.2	5.2	-9.9	.	.	.	.
Cc1cc(SCc2cccc([N+](=O)[O-])c2)nc(=O)[nH]1	21.0	-29.7	-7.5	22.2	0.0	4.8	.	.	.	.
Cc1c(Cl)cccc1NC(=O)Nc1ccc(C(N)=O)cc1	19.7	-8.2	6.7	-7.2	51.8*	-5.3	59.7*	0.7	23.6	8.7
COc1ccc(CCNC(=O)C/C(C)=N/NC(=O)C23CC4CC(CC(C4)C2)C3)cc1OC	5.5	-5.3	-19.8	-10.1	-2.8	-3.7	.	.	.	.
O=C(NC1CCCCC1)C(c1cccc2ccccc12)n1c(=O)c(-c2ccco2)nc2ccccc21 (stereo not drawn)	.	-8.9	.	.	-0.6	.	.	.	.	.
COc1cc(/C=C2\SC(=S)N(CC(=O)Nc3ccccn3)C2=O)cc(OC)c1OC	19.0	4.0	-24.0	-17.8	86.8*	-5.4	113.9*	66.6*	64.1*	29.6*
CCCOc1cc(C)c(S(=O)(=O)N2CCN(C)CC2)cc1C	7.3	-26.4	-34.9	-16.8	45.7*	-6.1	42.2*	0.5	-4.9	-3.0
COC(=O)C1=C(C)N(Cc2cccc(C(F)(F)F)c2)C(=NCc2cc(OC)c(OC)c(OC)c2)NC1c1ccccc1 (stereo not drawn)	.	7.0	.	.	44.0*	.	12.6	11.2	15.4	20.5
CCOC(=O)c1ccc(NC(=S)N2CCC(C(N)=O)(N3CCCCC3)CC2)cc1	4.0	-8.1	-13.0	-6.0	1.8	-5.8	.	.	.	.
CC1CC(C)(C)NC(=S)N1CCCC(=O)Nc1ccc(Cl)cc1 (stereo not drawn)	4.0	-4.1	-23.4	-14.5	0.9	2.2	.	.	.	.
CC1(C)CC(=O)C(C(C2=C(O)CC(C)(C)CC2=O)c2ccc(Br)s2)C(=O)C1 (stereo not drawn)	9.7	19.5	-19.4	-17.0	50.8*	-4.5	22.4	34.2*	42.1	26.5*
O=C1NCCN(Cc2cccc(Oc3ccccc3)c2)C1CC(=O)N1CCCO1 (stereo not drawn)	11.7	-36.5	-14.5	-21.7	7.9	-4.0	.	.	.	.
Cc1c(C(=O)NCc2ccc(C(F)(F)F)cc2)sc(=O)n1Cc1cccc(F)c1	.	100.2*	.	.	127.0*	.	113.9*	77.2*	97.0*	70.7*
O=c1c2cn[nH]c2[nH]c(=S)n1-c1ccccc1	-1.4	6.4	-12.9	-6.5	5.4	-9.7	.	.	.	.
CCC1CCc2sc(C(=O)NCC(c3ccc(OC)cc3)N3CCCC3)cc2C1 (stereo not drawn)	21.1	-21.9	-40.4	-20.6	46.3*	.	42.3*	5.1	19.9	15.6
CC(C)c1c(C(=O)N/N=C2\CCc3ccccc32)nnn1-c1nonc1N	11.9	8.2	-23.7	-13.6	61.9*	14.6	53.0*	15.7*	20.6	12.7
O=C(NCc1ccccc1)c1cccc(F)c1F	5.4	6.5	-15.8	-10.2	0.0	5.4	.	.	.	.
